Results from different studies.
Lines come from different studies, so protocols differ.

Structure (SMILES)	matrix	concentration	time	pH	Papp [×10⁻⁶ cm/s]
O=c1cc(-c2ccccc2)oc2c(O)c(O)ccc12	PAMPA-BBB	1 µM	18 h	–	6.32
COCCOCCOc1c(OC)cc2cc(C(=O)N3C[C@@H](CCl)c4c3cc(O)c3[nH]c(C(=O)OC)cc43)[nH]c2c1OC	PAMPA	1 µM	5 h	pH 7.4	3.6
CC(NC(C)(C)C)C(=O)c1cccc(Cl)c1 (stereo not drawn)	PAMPA-BBB	1 µM	18 h	–	16
O=C(Nc1ccc2c(c1)B(O)OC2)c1ccc(OCc2ccc(Cl)cc2)cc1	PAMPA	200 µM	5 h	pH 7.4	4.4
CN1CCN([C@@H](c2ccccc2)c2ccc(Cl)cc2)CC1	PAMPA	–	–	–	1830
O=C(Nc1cccc(B(O)O)c1)c1cccc(OCc2ccccc2)c1	PAMPA	200 µM	5 h	pH 7.4	0.1
CC[C@@H](C)[C@@H]1NC(=O)[C@@H](Cc2ccc(OC)cc2)NC(=O)CN(C)C(=O)[C@H]([C@H](C)CC)NC(=O)[C@@H](Cc2ccc(OC)cc2)NC(=O)CN(C)C1=O	PAMPA	–	–	–	29
COc1ccc(C[C@@H]2NC(=O)[C@@H](CC(C)C)NC(=O)[C@H](CCSC)NC(=O)[C@H](CC(C)C)NC(=O)[C@@H](CC(C)C)NC(=O)[C@H]3CCCN3C2=O)cc1	PAMPA	10 µM	7 h	–	13
CC[C@@H](C)[C@@H]1NC(=O)[C@@H](Cc2ccc(Cl)cc2)NC(=O)CN(C)C(=O)[C@H]([C@H](C)CC)NC(=O)[C@@H](Cc2ccc(Cl)cc2)NC(=O)CN(C)C1=O	PAMPA	–	–	–	33
COCCOCCOCCOc1c(OC)cc2cc(C(=O)N3C[C@@H](CCl)c4c3cc(O)c3[nH]c(C(=O)OC)cc43)[nH]c2c1OC	PAMPA	1 µM	5 h	pH 7.4	4.2
NC(=O)[C@@H]1CC(F)(F)CN1C(=O)c1ccc(N2CC(F)(F)C2)c(OCC2CC2)n1	PAMPA	–	–	–	5.23
O=C1NC(=O)C(c2ccccc2)(c2ccccc2)N1	PAMPA	200 µM	5 h	pH 7.4	6.1
Cc1nc([C@@](C)(CC2CC2)NC(=O)c2cc(OCC(F)(F)F)c(C3CC3)cn2)no1	PAMPA	–	–	–	2.44
CC[C@H](C)[C@@H]1NC(=O)[C@H](CC(C)C)NC(=O)[C@@H](CC(C)C)NC(=O)[C@H]2CCCN2C(=O)[C@H](Cc2ccc(OC)cc2)NC(=O)[C@@H](CC(C)C)NC1=O	PAMPA	10 µM	7 h	–	11.9
O=C(Nc1ccc2c(c1)B(O)OC2)c1ccccc1OCc1ccccc1	PAMPA	200 µM	5 h	pH 7.4	1.2
